Measurements from ChEMBL document CHEMBL1154956, “Stereospecific synthesis of oximes and oxime ethers of 3-azabicycles: A SAR study towards antimicrobial agents” (2010).
Values after ≈ are worked out from the molar mass of the structure shown.

How the values were obtained:
Type in all cases: functional
Klebsiella pneumoniae = experiment: Antibacterial activity against Klebsiella pneumoniae by NCCLS broth microdilution method
Cryptococcus neoformans = experiment: Antifungal activity against Cryptococcus neoformans by NCCLS broth microdilution method
Procedure, shortened: (§1)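 MIC90 was taken as the lowest concentration that inhibited 90% of pathogen growth after incubation, reported in μg/mL. Broth dilution followed the NCCLS reference standards: M27-A for yeasts and the proposed standard for conidium-forming filamentous fungi. Fluconazole was the reference drug.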

Candida albicans = experiment: Antifungal activity against Candida albicans by NCCLS broth microdilution method; procedure, shortened: as §1
Pseudomonas aeruginosa = experiment: Antibacterial activity against Pseudomonas aeruginosa by NCCLS broth microdilution method
Staphylococcus aureus = experiment: Antibacterial activity against Staphylococcus aureus by NCCLS broth microdilution method
Bacillus subtilis = experiment: Antibacterial activity against Bacillus subtilis by NCCLS broth microdilution method
Candida parapsilosis = experiment: Antifungal activity against Candida parapsilosis by NCCLS broth microdilution method; procedure, shortened: as §1
Aspergillus niger = experiment: Antifungal activity against Aspergillus niger by NCCLS broth microdilution method; procedure, shortened: as §1
[1] = Klebsiella pneumoniae, read-out: MIC90
[2] = Cryptococcus neoformans, read-out: MIC90
[3] = Candida albicans, read-out: MIC90
[4] = Pseudomonas aeruginosa, read-out: MIC90
[5] = Staphylococcus aureus, read-out: MIC90
[6] = Bacillus subtilis, read-out: MIC90
[7] = Lodderomyces parapsilosis, read-out: MIC90
[8] = Aspergillus niger, read-out: MIC90

Compound | MIC90 (Klebsiella pneumoniae; [1]) [µg/mL] | MIC90 (Cryptococcus neoformans; [2]) [µg/mL] | MIC90 (Candida albicans; [3]) [µg/mL] | MIC90 (Pseudomonas aeruginosa; [4]) [µg/mL] | MIC90 (Staphylococcus aureus; [5]) [µg/mL] | MIC90 (Bacillus subtilis; [6]) [µg/mL] | MIC90 (Candida parapsilosis; [7]) [µg/mL] | MIC90 (Aspergillus niger; [8]) [µg/mL] | MIC90 (Candida albicans) [µg/mL] | MIC90 (Pseudomonas aeruginosa) [µg/mL] | MIC90 (Aspergillus niger) [µg/mL] | MIC90 (Klebsiella pneumoniae) [µg/mL] | MIC90 (Cryptococcus neoformans) [µg/mL] | MIC90 (Staphylococcus aureus) [µg/mL] | MIC90 (Candida parapsilosis) [µg/mL] | MIC90 (Bacillus subtilis) [µg/mL]
CC12CCCC(/C1=N\O)C(c1ccc(Cl)cc1)NC2c1ccc(Cl)cc1 (stereo unspecified) | 16 (≈ 41.1 µM) | 32 (≈ 82.2 µM) | 32 (≈ 82.2 µM) | > 128 | 64 (≈ 164 µM) | > 128 | 64 (≈ 164 µM) | 64 (≈ 164 µM) | – | – | – | – | – | – | – | –
CC12CCCC(/C1=N\O)C(c1ccccc1Br)NC2c1ccccc1Br (stereo unspecified) | 128 (≈ 268 µM) | > 128 | 64 (≈ 134 µM) | > 128 | 64 (≈ 134 µM) | 128 (≈ 268 µM) | 64 (≈ 134 µM) | 128 (≈ 268 µM) | – | – | – | – | – | – | – | –
CC1CC2C(=NO)C(C1)C(c1ccccc1Cl)NC2c1ccccc1Cl (stereo in doubt; 52a) | 32 (≈ 82.2 µM) | 32 (≈ 82.2 µM) | – | – | 16 (≈ 41.1 µM) | 32 (≈ 82.2 µM) | 32 (≈ 82.2 µM) | – | 16 (≈ 41.1 µM) | 32 (≈ 82.2 µM) | > 128 | – | – | – | – | –
CON=C1C2CC(C)CC1C(c1ccc(Cl)cc1)NC2c1ccc(Cl)cc1 (stereo unspecified) | 8 (≈ 19.8 µM) | 16 (≈ 39.7 µM) | 32 (≈ 79.3 µM) | 32 (≈ 79.3 µM) | 16 (≈ 39.7 µM) | 16 (≈ 39.7 µM) | 16 (≈ 39.7 µM) | 64 (≈ 159 µM) | – | – | – | – | – | – | – | –
CO/N=C1\C2CCCC1(C)C(c1ccc(Br)cc1)NC2c1ccc(Br)cc1 (stereo unspecified) | 32 (≈ 65 µM) | 64 (≈ 130 µM) | 64 (≈ 130 µM) | > 128 | 32 (≈ 65 µM) | 64 (≈ 130 µM) | 128 (≈ 260 µM) | 32 (≈ 65 µM) | – | – | – | – | – | – | – | –
CON=C1C2CC(C)CC1C(c1cccc(F)c1)NC2c1cccc(F)c1 (stereo in doubt; 56b) | – | – | – | – | – | – | – | – | 8 (≈ 21.6 µM) | 64 (≈ 173 µM) | 16 (≈ 43.2 µM) | 64 (≈ 173 µM) | 32 (≈ 86.4 µM) | 32 (≈ 86.4 µM) | 16 (≈ 43.2 µM) | 32 (≈ 86.4 µM)
CC1CC2C(=NO)C(C1)C(c1cccc(F)c1)NC2c1cccc(F)c1 (stereo in doubt; 50a) | 32 (≈ 89.8 µM) | > 128 | 128 (≈ 359 µM) | 64 (≈ 180 µM) | 32 (≈ 89.8 µM) | 128 (≈ 359 µM) | 64 (≈ 180 µM) | 64 (≈ 180 µM) | – | – | – | – | – | – | – | –
CC12CCCC(/C1=N\O)C(c1ccc(Br)cc1)NC2c1ccc(Br)cc1 (stereo unspecified) | > 128 | 128 (≈ 268 µM) | > 128 | > 128 | 64 (≈ 134 µM) | > 128 | > 128 | 128 (≈ 268 µM) | – | – | – | – | – | – | – | –

Continued, values first:

MIC90 (Klebsiella pneumoniae; [1]) [µg/mL] | MIC90 (Cryptococcus neoformans; [2]) [µg/mL] | MIC90 (Candida albicans; [3]) [µg/mL] | MIC90 (Pseudomonas aeruginosa; [4]) [µg/mL] | MIC90 (Staphylococcus aureus; [5]) [µg/mL] | MIC90 (Bacillus subtilis; [6]) [µg/mL] | MIC90 (Candida parapsilosis; [7]) [µg/mL] | MIC90 (Aspergillus niger; [8]) [µg/mL] | MIC90 (Candida albicans) [µg/mL] | MIC90 (Pseudomonas aeruginosa) [µg/mL] | MIC90 (Aspergillus niger) [µg/mL] | MIC90 (Klebsiella pneumoniae) [µg/mL] | MIC90 (Cryptococcus neoformans) [µg/mL] | MIC90 (Staphylococcus aureus) [µg/mL] | MIC90 (Candida parapsilosis) [µg/mL] | MIC90 (Bacillus subtilis) [µg/mL] | Compound
– | – | – | – | – | 16 (≈ 44.9 µM) | – | – | 64 (≈ 180 µM) | 32 (≈ 89.8 µM) | 64 (≈ 180 µM) | 16 (≈ 44.9 µM) | 64 (≈ 180 µM) | 8 (≈ 22.4 µM) | 128 (≈ 359 µM) | – | CC1CC2C(=NO)C(C1)C(c1ccccc1F)NC2c1ccccc1F (stereo in doubt; 49a)
32 (≈ 79.3 µM) | 64 (≈ 159 µM) | 32 (≈ 79.3 µM) | 64 (≈ 159 µM) | 64 (≈ 159 µM) | 128 (≈ 317 µM) | 32 (≈ 79.3 µM) | 128 (≈ 317 µM) | – | – | – | – | – | – | – | – | CO/N=C1\C2CCCC1(C)C(c1cccc(Cl)c1)NC2c1cccc(Cl)c1 (stereo unspecified)
– | – | – | – | – | – | – | – | 2 (≈ 5.4 µM) | 32 (≈ 86.4 µM) | 2 (≈ 5.4 µM) | 16 (≈ 43.2 µM) | 4 (≈ 10.8 µM) | 16 (≈ 43.2 µM) | 2 (≈ 5.4 µM) | 8 (≈ 21.6 µM) | CON=C1C2CC(C)CC1C(c1ccccc1F)NC2c1ccccc1F (stereo in doubt; 55b)
4 (≈ 10.8 µM) | 8 (≈ 21.6 µM) | 4 (≈ 10.8 µM) | 8 (≈ 21.6 µM) | 4 (≈ 10.8 µM) | 16 (≈ 43.2 µM) | 8 (≈ 21.6 µM) | 16 (≈ 43.2 µM) | – | – | – | – | – | – | – | – | CO/N=C1\C2CCCC1(C)C(c1ccccc1F)NC2c1ccccc1F (stereo unspecified)
32 (≈ 86.4 µM) | 128 (≈ 346 µM) | 16 (≈ 43.2 µM) | 32 (≈ 86.4 µM) | 16 (≈ 43.2 µM) | 128 (≈ 346 µM) | 64 (≈ 173 µM) | 64 (≈ 173 µM) | – | – | – | – | – | – | – | – | CO/N=C1\C2CCCC1(C)C(c1cccc(F)c1)NC2c1cccc(F)c1 (stereo unspecified)
128 (≈ 367 µM) | > 128 | 128 (≈ 367 µM) | > 128 | 128 (≈ 367 µM) | 64 (≈ 184 µM) | > 128 | 64 (≈ 184 µM) | – | – | – | – | – | – | – | – | Cc1ccccc1C1NC(c2ccccc2C)C2(C)CCCC1/C2=N\O (stereo unspecified)
– | – | – | – | – | – | – | – | 4 (≈ 9.92 µM) | 16 (≈ 39.7 µM) | 2 (≈ 4.96 µM) | 16 (≈ 39.7 µM) | 2 (≈ 4.96 µM) | 8 (≈ 19.8 µM) | 4 (≈ 9.92 µM) | 32 (≈ 79.3 µM) | CON=C1C2CC(C)CC1C(c1ccccc1Cl)NC2c1ccccc1Cl (stereo in doubt; 58b)
16 (≈ 39.7 µM) | 8 (≈ 19.8 µM) | 16 (≈ 39.7 µM) | 64 (≈ 159 µM) | 32 (≈ 79.3 µM) | 64 (≈ 159 µM) | 16 (≈ 39.7 µM) | 8 (≈ 19.8 µM) | – | – | – | – | – | – | – | – | CO/N=C1\C2CCCC1(C)C(c1ccc(Cl)cc1)NC2c1ccc(Cl)cc1 (stereo unspecified)
64 (≈ 130 µM) | 128 (≈ 260 µM) | 64 (≈ 130 µM) | 128 (≈ 260 µM) | 64 (≈ 130 µM) | 64 (≈ 130 µM) | 32 (≈ 65 µM) | 32 (≈ 65 µM) | – | – | – | – | – | – | – | – | CO/N=C1\C2CCCC1(C)C(c1ccccc1Br)NC2c1ccccc1Br (stereo unspecified)
